{"source": "paper PMC9685603", "about": "(ACS Omega, 2022)", "test_system": "HEK 293 cells", "assay": "MTT cell viability", "assay_type": "cell-based, human", "settings": "MTT assay, 48 h, studied concentration range 100–0.01 μM", "outline": "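Seeding in DMEM with 10% FBS was 8000 cells/well for MCF-7 and MDA-MB-468 and 5000 cells/well for HEK 293. Cells were held 24 h at 37 °C, 5% CO2, humidified, then exposed to test compounds at varied concentrations for 48 h. MTT reagent (5 mg/mL) was added for 2–4 h and formazan dissolved in DMSO. Absorbance was read at 570/690 nm and % survival calculated.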", "note": "Entries after “also recorded” stand apart in the source; their conditions may differ.", "data": [{"compound": "O=S(=O)(NN=Cc1cn(CCN2CCOCC2)c2ccccc12)c1ccc(Cl)cc1", "note": "[Compound 5f, 4-Chloro-N′-((1-(2-morpholinoethyl)-1H-indol-3-yl)methylene)benzenesulfonohydrazide]", "values": [{"measurement": "toxicity against HEK 293 noncancerous cells", "value": "biocompatible; also recorded: nontoxic"}]}]}
